Screens as filed in PubChem.
PolyA inhibitor – yeast polyadenylation inhibition; activity score, % at 12 µM; 300,000 compounds, 0.02% hits; S. cerevisiae SKY197-pL101 polyadenylation reporter, beta-gal luminescence; efflux-impaired pdr1/pdr3 knockout yeast; score 100 = 6 SD above DMSO;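 active = lowest replicate activity score at least 50, where 100 means six control SD above control mean; inconclusive = lowest score under 50 but half or more replicates reach 50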;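 also: yeast exposed to compound for 9 h at 30 °C; higher score means more reporter readthrough which indicates perturbed polyadenylation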
T cruzi repl – blocks replication of Trypanosoma cruzi | 300,000 compounds, 1.4% hits | AID 1885 | inhibition, % (concentration not given with the values) | T. cruzi beta-gal in NIH3T3, luminescence, 90 h;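 active = mean inhibition across valid replicates above about 55%, limit read from the data; inconclusive = mean below that limit but half or more replicates reach it; inactive = mean below it, under half of replicates reach it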;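 also: signal also drops with host cell toxicity which is not excluded here; higher percent means less beta-gal luminescence so fewer parasites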
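compound dosing = single 50 nL compound addition per well in DMSO | material = NIH/3T3 host cells with β-galactosidase reporter T. cruzi | input = 5,000 host fibroblasts per well | timing = ≥90 h infection period, 3 h prior cell attachment | read-out basis = percent inhibition of parasite-derived β-gal signal | detection = GalScreen β-gal luminescence, detergent lysis, 60 min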
Calb FLC – C. albicans growth modulation with fluconazole; C. albicans CaCi-2 (fluconazole-resistant clinical isolate) + fluconazole, Alamar Blue growth, 48 h; growth inhibition, % (concentration not given with the values); 300,000 compounds, 0.57% hits;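 active = growth inhibition above about 58% in most replicates, limit read from the data, passing the limit was not always enough; inconclusive = exactly half the replicates above a set limit; inactive = most replicates below a set limit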;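 also: all wells also contain fluconazole at 8 µg/ml as a sub-toxic cotreatment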
Lmaj promast – inhibitors of Leishmania major promastigote growth | inhibition, % at 10 µM | Leishmania major promastigotes, resazurin fluorescence viability | AID 1063 | 200,000 compounds, 9% hits; in the data active = inhibition above about 50%;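 also: promastigotes grown with compound for 44 hours at 28 °C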
NALP1 inh – inhibitors of NALP1 inflammasome in yeast; S. cerevisiae NALP1/ASC/caspase-1 growth, X-gal OD620, 72 h; inhibition, % at 10 µM; 280,000 compounds, 0.61% hits; in the data active = inhibition mostly above about 24%, no sharp cut-off; inactive = mostly below about 32%
NALP3 yeast inh – blocks the NALP3 inflammasome reconstituted in yeast. 330,000 compounds, 0.39% hits. AID 2825. inhibition, % at 10 µM. Yeast reconstituted NLRP3/ASC/caspase-1, beta-gal luminescence, 24 h;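 active = inhibition of 50% or more; inactive = inhibition below 50%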
Lmaj promast 1uM – L. major promastigote growth inhibition, 1 uM repeat. shares compounds with Lmaj promast. resazurin fluorescence, 48 h. inhibition, % at 1 µM. 1,100 compounds, 13% hits. AID 1258;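 active = inhibition above about 50% in both repeat tests, limit read from the data; inconclusive = one repeat under the set limit, the other over it; inactive = both repeats under the set limit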
A number is an active result; – = inactive; ? = inconclusive; · = no result shown; ! = repeats disagree. Many of the other results were omitted from the sample, so hits are more common in it than they were.

SMILES	PolyA inhibitor	T cruzi repl	Calb FLC	Lmaj promast	NALP1 inh	NALP3 yeast inh	Lmaj promast 1uM
Cc1cc(/C=C2\Sc3ccccc3N2C)cc(C)[n+]1CC1CCCO1 (stereo unspecified)	·	·	·	101	–	–	101
Oc1c(C=NCc2ccccc2)sc2ccccc12	–	–	–	56	–	–	–
O=C(CN1CCOCC1)NN=C(c1ccccc1)c1ccccc1	–	–	–	–	–	–	·
O=c1c2cc(Cl)ccc2nc(-c2ccccc2)n1O	–	–	–	–	–	–	·
COc1ccccc1NS(=O)(=O)c1cc(NC(=O)c2ccncc2)ccc1N1CCOCC1	–	–	–	–	–	–	·
CCCNC(=O)C(Cc1ccc(Cl)cc1)NC(=O)c1ccc(-c2ccccc2)cc1 (stereo unspecified)	·	·	·	·	·	–	·
Cc1ccc(OCc2nc(C#N)c(NCc3ccc4c(c3)OCO4)o2)cc1	–	–	–	98	–	–	–
COc1ccc(C2=NS(=O)(=O)N(C)C(C(=O)NCc3cccs3)=C2)cc1OC	–	–	–	·	–	–	·
CC(NC(=O)C(=O)NN=C1CCCC1)c1ccccc1 (stereo unspecified)	–	–	–	–	–	–	·
N#CC1=C(Nc2ccccc2)SC=C(c2ccc(Cl)c(Cl)c2)N=C1N1CCOCC1	–	–	–	100	–	–	–
CCOC(=O)C1(Cc2ccccc2)CCN(Cc2cccc3nccnc23)CC1	–	–	–	–	–	–	·
CCCCCCCCC/C(=N\O)c1ccccn1	–	63	?	87	–	–	–
Cc1cc(OC(=O)C(c2ccccc2)c2ccccc2)c([N+](=O)[O-])c(=O)[nH]1	·	·	·	58	–	·	–
COCCn1nnnc1C(c1ccccn1)N1CCN(c2cc(Cl)ccc2C)CC1 (stereo unspecified)	–	–	–	–	–	–	·
CCN1C(=O)C(CC(=O)Nc2ccc(Br)cc2)N(CCCc2ccccc2)C1=S (stereo unspecified)	–	56	–	92	–	–	–
Cc1ccc(NNC(=O)C(O)(c2cccc(C(F)(F)F)c2)c2cccc(C(F)(F)F)c2)cc1	–	–	–	70	–	–	–
CC(=O)Nc1ccc(NC2=Nc3ccccc3N3C2=Nc2c(c(C)nn2-c2ccccc2)C3c2ccccc2)cc1 (stereo unspecified)	–	–	–	56	–	–	–
Cn1nc([N+](=O)[O-])nc1Sc1nnc(-c2ccccc2)o1	–	69	–	99	–	–	–
Cc1cc(Cl)c(S(=O)(=O)NC2CCCC2)cc1OCC(=O)NC1CCCCC1	–	–	–	–	–	–	·
Cc1csc(/N=C/c2ccc([N+](=O)[O-])cc2)n1	·	·	·	52	–	·	–
CCn1c(N)c(C(=O)NCc2cccnc2)sc1=S	–	–	–	–	–	–	·
CCS(=O)(=O)NCC(c1cccnc1)N1CCN(c2ccccc2)CC1 (stereo unspecified)	–	–	–	–	–	–	·
Cc1ccc(CNC(=O)c2cn(C3CCCCC3)c(=O)c3c2c2ccccc2n3C)o1	–	–	–	53	–	–	–
CCOc1ccc2nc(N/C(N)=N/C(=S)Nc3ccc(C)c(C)c3)nc(C)c2c1	–	?	–	–	–	–	·
Clc1ccc(CN2C3=NCCCN3c3ccccc32)cc1	–	–	–	100	–	–	–
SMILES	PolyA inhibitor	T cruzi repl	Calb FLC	Lmaj promast	NALP1 inh	NALP3 yeast inh	Lmaj promast 1uM
Cn1c(C(=O)N2CCc3ccccc3C2)cc2c(=O)n3ccccc3nc21	–	–	–	97	–	–	–
c1ccc(-n2nnnc2Oc2cccc3cccnc23)cc1	–	–	–	63	–	–	–
CC(C)(/C=N/NC(=O)CSCc1ccc(Cl)cc1)CCC#N	–	–	–	–	–	–	·
CC(C)OC(=O)c1cc(C(=O)c2cc(F)ccc2O)coc1=N	–	–	–	–	–	–	·
Nc1ccc(Nc2ccccc2N)cc1	·	–	–	99	–	–	–
Cc1ccc(S(=O)(=O)N2[C@@H](c3ccc(C(C)(C)C)cc3)C(C(=O)O)=CC[C@H]2c2ccc(C(C)C)cc2)cc1	·	·	·	·	·	–	·
CCOc1ccc(S(=O)(=O)N2CCN(C(=O)c3ccc(C)c(S(=O)(=O)N4CCOCC4)c3)CC2)cc1	·	·	·	·	·	–	·
COc1cccc(NC(=O)C2CCCN2C(=O)NC2CCCCC2)c1 (stereo unspecified)	–	–	–	·	–	–	·
Cc1cc(-c2ccccc2)nc(N/N=C/c2ccccc2F)n1	–	–	–	·	–	–	·
Cc1nc2ccccc2cc1C(=O)N/N=C/c1ccco1	–	–	–	70	–	–	–
CCNc1nc(NC(C)C)nc(N(C#N)Cc2ccccc2)n1	–	–	–	–	–	–	·
COc1ccc(C2CC(c3cccs3)=NN2C(=O)COC(=O)C2CCCCC2)cc1OC (stereo unspecified)	–	–	–	–	–	–	·
CC(Cc1cccs1)NC(=S)Nc1ccc(Cl)cc1 (stereo unspecified)	–	–	–	–	–	–	·
Cc1cc(C)cc(N2C(=O)CC(Sc3ccccc3C(=O)O)C2=O)c1 (stereo unspecified)	–	–	–	·	–	–	·
CN1CCC(N(C)C(=O)c2cccc(S(=O)(=O)N3CCc4ccccc43)c2)CC1	·	·	·	·	·	–	·
O=C(O)c1cccnc1Sc1ccccc1	–	–	–	56	–	–	–
C[C@@H]1CCCCCCCCC(=O)OCCN(C(=O)OC(C)(C)C)[C@H](C)CCCCCCCCC(=O)OCCN(C(=O)OC(C)(C)C)[C@H](C)CCCCCCCCC(=O)OCCN(C(=O)OC(C)(C)C)[C@H](C)CCCCCCCCC(=O)OCCN1C(=O)OC(C)(C)C	·	·	·	·	·	–	·
CC(C)(CC(=O)O)CC(=O)Nc1ccc(Oc2ccc(C(C)(C)C)cc2)nc1	–	–	–	·	–	–	·
Cc1ccc(N=C(NOCc2ccc(Cl)cc2Cl)c2nonc2N)c(C)c1	–	?	–	98	–	–	–
COc1ccc(-c2oc3ncnc(NCCN4CCOCC4)c3c2-c2ccc(OC)cc2)cc1	–	?	–	–	–	–	·
COc1cc(/C=N/NC(=O)Cc2cccs2)c([N+](=O)[O-])cc1OC	–	–	–	–	–	–	·
CN(C)C(CNc1ccc([N+](=O)[O-])cc1C#N)c1ccccc1 (stereo unspecified)	–	–	–	–	–	–	·
Cc1ccccc1S(=O)(=O)Cc1ccc(C(=O)NC2CC2)o1	–	–	–	·	–	–	·
O=C(Cc1ccccc1)Nc1cc(C(=O)c2ccccc2)ccc1N1CCOCC1	–	–	–	97	–	–	–
CCOC(=O)c1cnc(-n2nc(C)cc2C)nc1Nc1ccc(N(C)C)cc1	–	63	–	91	–	–	–
CCCOC(=O)CSC1=C(C#N)C(c2ccccc2Cl)CC(=O)N1 (stereo unspecified)	–	–	–	100	–	–	93
O=c1[nH]sc2ccccc12	–	63	–	67	–	·	–
Oc1ccc(Cl)cc1C1=NCCNC(C(F)(F)C(F)F)=C1	–	–	–	76	–	–	–
CC(C)OC(=O)c1cccc(C(=O)OCc2ccco2)n1	–	–	–	50	–	–	–
O=C(CN1C(=O)c2ccccc2S1(=O)=O)Nc1ncc(Cl)cc1Cl	·	·	·	·	·	–	·
